Active and inactive are the calls of the source. The rule behind the calls is not given here.
Columns and labels:
[1] = target: Thioredoxin (Homo sapiens) (UniProt P10599); assay: Binding affinity to TXN in human NCI-H23 cells at 1 uM by mass spectrometry based pull down assay; format: cell-based
[2] = target: Calmodulin-2 (Homo sapiens) (UniProt P0DP24); assay: Binding affinity to CALM2 in human NCI-H23 cells at 1 uM by mass spectrometry based pull down assay; format: cell-based
[3] = target: Bifunctional phosphoribosylaminoimidazole carboxylase/phosphoribosylaminoimidazole succinocarboxamide synthetase (Homo sapiens) (UniProt P22234); assay: Binding affinity to PAICS in human NCI-H358 cells at 1 uM by mass spectrometry based pull down assay; format: cell-based
[4] = target: ATP synthase F(1) complex subunit alpha, mitochondrial (Homo sapiens) (UniProt P25705); assay: Binding affinity to ATP5A1 in human NCI-H358 cells at 1 uM by mass spectrometry based pull down assay; format: cell-based
[5] = target: Transmembrane emp24 domain-containing protein 10 (Homo sapiens) (UniProt P49755); assay: Binding affinity to TMED10 in human NCI-H23 cells at 1 uM by mass spectrometry based pull down assay; format: cell-based
[6] = target: Aspartyl aminopeptidase (Homo sapiens) (UniProt Q9ULA0); assay: Binding affinity to DNPEP in human NCI-H23 cells at 1 uM by mass spectrometry based pull down assay; format: cell-based
[7] = target: T1, 80S Ribosome (Homo sapiens) (UniProt P08865+P42677+P62753+P15880+P23396+P61247+P62701+P22090+P46782+P62081+P62241+P46781+P46783+P62280+P25398+P62277+P62263+P62841+P62244+P62249+P08708+P62269+P39019+P60866+P63220+P62266+P62847+P62851+P62854+P62979+P62857+P62273+P62861+P39023+P36578+P46777+Q02878+P18124+P62424+P62917+P32969+P27635+P62906+P62913+P30050+P26373+P40429+P50914+P61313+P18621+Q07020+Q02543+P84098+P46778+P35268+P62829+P62750+P83731+P61254+P61353+P46776+P46779+P47914+P62888+P62899+P62910+P49207+P42766+P18077+Q9Y3U8+P83881+P61927+P61513+P63173+P62891+P62945+P05388+P05386); assay: Binding affinity to RPS12 in human NCI-H358 cells at 1 uM by mass spectrometry based pull down assay; format: cell-based
[8] = target: Eukaryotic translation initiation factor 6 (Homo sapiens) (UniProt P56537); assay: Binding affinity to EIF6 in human NCI-H23 cells at 1 uM by mass spectrometry based pull down assay; format: cell-based
[9] = target: T1, 80S Ribosome (Homo sapiens); assay: Binding affinity to RPL8 in human NCI-H23 cells at 1 uM by mass spectrometry based pull down assay; format: cell-based
NCI-H23 = assay: Binding affinity to PSMA3 in human NCI-H23 cells at 1 uM by mass spectrometry based pull down assay; format: cell-based
[10] = target: T2, Mitogen-activated protein kinase kinase kinase 7 (Homo sapiens) (UniProt O43318); assay: Binding affinity to MAP3K7 in human NCI-H23 cells at 1 uM by mass spectrometry based pull down assay; format: cell-based
T2 sequence (whole entry): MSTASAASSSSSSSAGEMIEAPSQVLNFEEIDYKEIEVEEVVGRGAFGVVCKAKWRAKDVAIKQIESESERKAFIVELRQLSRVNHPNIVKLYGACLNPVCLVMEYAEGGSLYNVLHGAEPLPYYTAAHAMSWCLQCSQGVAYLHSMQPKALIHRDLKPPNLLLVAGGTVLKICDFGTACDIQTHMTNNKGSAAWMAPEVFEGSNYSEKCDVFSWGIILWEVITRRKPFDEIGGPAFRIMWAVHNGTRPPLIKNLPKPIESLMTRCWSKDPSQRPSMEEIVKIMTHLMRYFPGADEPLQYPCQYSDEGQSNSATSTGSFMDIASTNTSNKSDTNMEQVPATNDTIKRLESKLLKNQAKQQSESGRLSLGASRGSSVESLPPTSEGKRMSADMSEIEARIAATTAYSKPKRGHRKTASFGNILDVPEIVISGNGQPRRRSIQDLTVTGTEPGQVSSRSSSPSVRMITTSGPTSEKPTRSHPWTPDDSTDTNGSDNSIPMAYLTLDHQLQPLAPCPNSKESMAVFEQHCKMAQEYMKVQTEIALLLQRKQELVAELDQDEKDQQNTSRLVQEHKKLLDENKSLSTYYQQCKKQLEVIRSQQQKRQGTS

[11] = target: Heterogeneous nuclear ribonucleoprotein H2 (Homo sapiens) (UniProt P55795); assay: Binding affinity to HNRNPH2 in human NCI-H358 cells at 1 uM by mass spectrometry based pull down assay; format: cell-based
[12] = target: Jupiter microtubule associated homolog 2 (Homo sapiens) (UniProt Q9H910); assay: Binding affinity to HN1L in human NCI-H358 cells at 1 uM by mass spectrometry based pull down assay; format: cell-based
[13] = target: Translation initiation factor eIF2B subunit gamma (Homo sapiens) (UniProt Q9NR50); assay: Binding affinity to EIF2B3 in human NCI-H358 cells at 1 uM by mass spectrometry based pull down assay; format: cell-based
[14] = target: T1, 80S Ribosome (Homo sapiens); assay: Binding affinity to RPS7 in human NCI-H23 cells at 1 uM by mass spectrometry based pull down assay; format: cell-based
[15] = target: Nuclear pore complex protein Nup155 (Homo sapiens) (UniProt O75694); assay: Binding affinity to NUP155 in human NCI-H23 cells at 1 uM by mass spectrometry based pull down assay; format: cell-based
[16] = target: Actin-related protein 2/3 complex subunit 1B (Homo sapiens) (UniProt O15143); assay: Binding affinity to ARPC1B in human NCI-H358 cells at 1 uM by mass spectrometry based pull down assay; format: cell-based
[17] = target: T3, Dual specificity mitogen-activated protein kinase kinase 5 (Homo sapiens) (UniProt Q13163); assay: Inhibition of human MEK5 (98 to 448 residues) expressed in mammalian expression system assessed as enzyme activity at 10 uM by KINOMEScan assay relative to control; parameters: scale not given: the % may be the effect or the level left
T3 sequence (whole entry): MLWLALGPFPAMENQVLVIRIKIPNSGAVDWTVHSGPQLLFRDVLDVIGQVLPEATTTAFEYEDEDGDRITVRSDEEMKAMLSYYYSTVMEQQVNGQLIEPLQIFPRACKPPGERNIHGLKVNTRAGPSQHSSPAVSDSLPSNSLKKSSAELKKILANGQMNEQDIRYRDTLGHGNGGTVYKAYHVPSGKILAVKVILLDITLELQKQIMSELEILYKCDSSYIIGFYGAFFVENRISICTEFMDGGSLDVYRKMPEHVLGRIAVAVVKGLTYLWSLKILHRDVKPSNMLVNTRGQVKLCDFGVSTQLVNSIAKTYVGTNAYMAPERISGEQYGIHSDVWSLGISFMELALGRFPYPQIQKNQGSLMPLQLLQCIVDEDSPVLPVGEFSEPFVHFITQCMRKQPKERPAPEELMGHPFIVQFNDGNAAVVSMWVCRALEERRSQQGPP
Summary of the method: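 In vitro ATP-site competition binding assay across a panel of 456 kinases, with compound tested at 1 and 10 μM.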

Chain of ATP synthase F(1) complex subunit alpha, mitochondrial (Homo sapiens) (P25705 whole entry, the tested form may be a part, one chain of several): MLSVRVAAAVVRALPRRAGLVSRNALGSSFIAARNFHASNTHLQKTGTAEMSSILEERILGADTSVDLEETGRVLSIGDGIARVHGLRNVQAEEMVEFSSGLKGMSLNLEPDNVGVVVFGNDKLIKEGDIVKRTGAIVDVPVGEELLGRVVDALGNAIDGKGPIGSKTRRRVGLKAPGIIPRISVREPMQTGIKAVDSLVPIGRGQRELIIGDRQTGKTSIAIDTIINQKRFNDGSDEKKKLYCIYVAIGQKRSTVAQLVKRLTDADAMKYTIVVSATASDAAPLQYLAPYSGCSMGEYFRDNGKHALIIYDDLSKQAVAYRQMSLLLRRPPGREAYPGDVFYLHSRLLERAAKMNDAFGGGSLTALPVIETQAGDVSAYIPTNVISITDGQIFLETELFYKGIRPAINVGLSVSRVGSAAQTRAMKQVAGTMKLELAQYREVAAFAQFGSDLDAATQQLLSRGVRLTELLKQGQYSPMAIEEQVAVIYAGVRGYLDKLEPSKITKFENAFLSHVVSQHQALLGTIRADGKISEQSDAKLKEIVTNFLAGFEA
Chain of Heterogeneous nuclear ribonucleoprotein H2 (Homo sapiens) (P55795 whole entry): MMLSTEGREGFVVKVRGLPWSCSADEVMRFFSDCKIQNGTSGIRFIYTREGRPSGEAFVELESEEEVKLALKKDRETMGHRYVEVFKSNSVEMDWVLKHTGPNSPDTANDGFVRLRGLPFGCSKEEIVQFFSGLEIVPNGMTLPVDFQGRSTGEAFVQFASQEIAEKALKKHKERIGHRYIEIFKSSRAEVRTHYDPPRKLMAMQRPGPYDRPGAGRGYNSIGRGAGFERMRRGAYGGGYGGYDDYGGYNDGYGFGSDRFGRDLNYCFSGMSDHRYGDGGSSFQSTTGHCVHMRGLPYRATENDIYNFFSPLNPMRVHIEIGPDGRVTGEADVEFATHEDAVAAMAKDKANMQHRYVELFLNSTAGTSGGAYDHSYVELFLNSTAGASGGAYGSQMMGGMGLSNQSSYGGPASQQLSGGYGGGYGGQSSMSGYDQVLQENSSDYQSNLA
Chain of Bifunctional phosphoribosylaminoimidazole carboxylase/phosphoribosylaminoimidazole succinocarboxamide synthetase (Homo sapiens) (P22234 whole entry): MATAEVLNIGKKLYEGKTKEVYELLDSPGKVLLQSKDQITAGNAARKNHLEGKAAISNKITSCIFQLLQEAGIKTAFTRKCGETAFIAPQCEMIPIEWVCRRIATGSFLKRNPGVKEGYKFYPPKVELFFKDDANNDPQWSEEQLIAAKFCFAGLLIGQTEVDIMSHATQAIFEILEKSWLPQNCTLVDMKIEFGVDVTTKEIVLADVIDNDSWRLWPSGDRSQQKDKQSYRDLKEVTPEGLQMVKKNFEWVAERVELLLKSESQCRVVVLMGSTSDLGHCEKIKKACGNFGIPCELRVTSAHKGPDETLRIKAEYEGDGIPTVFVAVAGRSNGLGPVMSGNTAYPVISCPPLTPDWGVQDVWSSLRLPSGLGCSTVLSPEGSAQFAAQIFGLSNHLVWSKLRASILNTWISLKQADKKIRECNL
Chain of Transmembrane emp24 domain-containing protein 10 (Homo sapiens) (P49755 whole entry, the tested form may be a part): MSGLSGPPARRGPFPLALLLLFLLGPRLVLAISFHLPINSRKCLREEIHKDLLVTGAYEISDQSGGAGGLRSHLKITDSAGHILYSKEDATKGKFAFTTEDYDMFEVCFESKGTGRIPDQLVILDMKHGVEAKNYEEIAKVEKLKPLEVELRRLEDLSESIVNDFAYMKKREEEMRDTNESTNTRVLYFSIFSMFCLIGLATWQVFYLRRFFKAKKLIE
Chain of Nuclear pore complex protein Nup155 (Homo sapiens) (O75694 whole entry, one chain of several): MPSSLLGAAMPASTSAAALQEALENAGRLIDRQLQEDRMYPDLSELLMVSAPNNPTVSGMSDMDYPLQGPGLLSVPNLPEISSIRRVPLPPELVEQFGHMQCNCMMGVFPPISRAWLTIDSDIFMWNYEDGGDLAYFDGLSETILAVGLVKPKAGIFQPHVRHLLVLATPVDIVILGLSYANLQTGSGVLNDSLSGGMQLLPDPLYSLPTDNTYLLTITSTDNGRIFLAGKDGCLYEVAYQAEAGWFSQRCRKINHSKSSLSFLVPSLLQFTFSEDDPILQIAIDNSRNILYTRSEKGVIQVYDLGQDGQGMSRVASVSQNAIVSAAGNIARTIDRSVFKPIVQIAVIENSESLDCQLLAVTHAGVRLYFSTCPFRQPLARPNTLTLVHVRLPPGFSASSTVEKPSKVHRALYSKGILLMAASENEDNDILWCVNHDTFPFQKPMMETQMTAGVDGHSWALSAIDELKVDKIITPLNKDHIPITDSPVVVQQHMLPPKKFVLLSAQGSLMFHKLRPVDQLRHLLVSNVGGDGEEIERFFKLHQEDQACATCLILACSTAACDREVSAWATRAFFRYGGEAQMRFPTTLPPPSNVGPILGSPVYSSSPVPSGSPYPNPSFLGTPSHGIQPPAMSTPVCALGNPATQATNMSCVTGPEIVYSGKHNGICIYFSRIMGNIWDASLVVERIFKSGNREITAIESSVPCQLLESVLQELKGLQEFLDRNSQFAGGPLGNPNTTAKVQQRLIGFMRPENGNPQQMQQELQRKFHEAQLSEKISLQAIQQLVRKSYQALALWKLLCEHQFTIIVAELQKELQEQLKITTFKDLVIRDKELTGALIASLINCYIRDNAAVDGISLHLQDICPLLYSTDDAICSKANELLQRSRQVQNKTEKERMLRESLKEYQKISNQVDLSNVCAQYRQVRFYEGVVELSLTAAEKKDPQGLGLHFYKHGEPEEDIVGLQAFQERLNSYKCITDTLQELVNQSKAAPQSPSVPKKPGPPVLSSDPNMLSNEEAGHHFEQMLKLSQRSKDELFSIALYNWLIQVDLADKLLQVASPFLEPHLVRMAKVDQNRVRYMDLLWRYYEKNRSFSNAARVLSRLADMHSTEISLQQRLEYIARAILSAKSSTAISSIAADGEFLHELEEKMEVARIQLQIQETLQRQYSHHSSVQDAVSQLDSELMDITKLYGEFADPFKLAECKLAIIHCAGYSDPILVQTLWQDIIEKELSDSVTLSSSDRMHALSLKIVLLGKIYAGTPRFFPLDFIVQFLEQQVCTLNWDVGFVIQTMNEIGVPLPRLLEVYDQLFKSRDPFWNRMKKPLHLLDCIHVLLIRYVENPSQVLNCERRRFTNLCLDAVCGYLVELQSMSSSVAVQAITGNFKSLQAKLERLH
Chain of Translation initiation factor eIF2B subunit gamma (Homo sapiens) (Q9NR50 whole entry): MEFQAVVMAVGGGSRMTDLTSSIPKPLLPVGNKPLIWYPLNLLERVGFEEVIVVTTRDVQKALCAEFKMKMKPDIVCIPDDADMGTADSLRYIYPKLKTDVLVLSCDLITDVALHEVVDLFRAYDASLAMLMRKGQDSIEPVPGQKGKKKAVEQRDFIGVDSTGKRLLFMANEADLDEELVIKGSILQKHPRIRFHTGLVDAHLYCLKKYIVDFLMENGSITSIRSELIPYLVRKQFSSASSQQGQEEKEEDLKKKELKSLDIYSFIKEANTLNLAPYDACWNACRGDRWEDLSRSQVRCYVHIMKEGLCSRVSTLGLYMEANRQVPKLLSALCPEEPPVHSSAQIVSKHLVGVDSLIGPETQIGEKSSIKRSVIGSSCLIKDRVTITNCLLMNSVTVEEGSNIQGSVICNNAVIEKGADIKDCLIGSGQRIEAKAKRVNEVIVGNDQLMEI
Chain of Thioredoxin (Homo sapiens) (P10599 whole entry): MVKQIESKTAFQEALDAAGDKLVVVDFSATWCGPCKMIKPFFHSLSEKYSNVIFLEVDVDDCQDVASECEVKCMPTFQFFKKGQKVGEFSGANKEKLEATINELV
Chain of Jupiter microtubule associated homolog 2 (Homo sapiens) (Q9H910 whole entry): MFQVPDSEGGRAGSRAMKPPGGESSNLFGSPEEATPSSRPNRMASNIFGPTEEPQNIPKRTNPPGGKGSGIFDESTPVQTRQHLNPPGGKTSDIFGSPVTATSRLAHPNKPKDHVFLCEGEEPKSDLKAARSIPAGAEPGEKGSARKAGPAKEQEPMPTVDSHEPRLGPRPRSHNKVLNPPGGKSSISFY

Activity [1]	Activity [2]	Activity [3]	Activity [4]	Activity [5]	Activity [6]	Activity [7]	Activity [8]	Activity [9]	Activity [10]	Activity [11]	Activity [12]	Activity [13]	Activity [14]	Activity [15]	Activity [16]	SMILES	Activity (NCI-H23)	Activity [17]
Active	Active	Active	Active	Active	Active	Active	Active	Active	Active	Active	Active	Active	Active	Active	Active	C=CC(=O)Nc1ccccc1Nc1nc(Nc2ccc(N3CCN(CCOCCOCCOCCNC(=O)CCCC[C@@H]4SC[C@@H]5NC(=O)N[C@@H]54)CC3)cc2)ncc1Cl	Active	–
–	–	–	–	–	–	–	–	–	–	–	–	–	–	–	–	COc1cc(O)c2c(c1)/C=C/C[C@H](O)[C@H](O)C(=O)/C=C\C[C@H](C)OC2=O	–	0.1%

Reference: ChEMBL document CHEMBL4118021, “Studies of TAK1-centered polypharmacology with novel covalent TAK1 inhibitors” (Bioorg Med Chem, 2017)
